Consider one compound from ChEMBL document CHEMBL1629459, “Microarray and molecular analyses of the azole resistance mechanism in Candida glabrata oropharyngeal isolates” (2010).

In brackets after ≈: the same amount, converted by molar mass.

Assay type in all cases: functional
Assay [1] has as its system Nakaseomyces glabratus. Briefly: Antifungal activity against Candida glabrata isolate Cg21S. The procedure, abridged:
(§1)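 Fluconazole susceptibility by modified CLSI (NCCLS) broth microdilution. Medium was buffered RPMI with 2% glucose added. Inoculum was 250 cells per well, incubated at 37°C for 48 h. MIC was read as the concentration giving 80% growth reduction (MIC80). Clinical oropharyngeal isolates were cultured on YPD or on minimal medium (yeast nitrogen base plus 2% glucose).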

Assay [2] relates to Nakaseomyces glabratus. Put plainly: Antifungal activity against Candida glabrata isolate Cg22R with CgPDR1 L280F mutant. The procedure, abridged: as §1
Assay [3] deals with Nakaseomyces glabratus. Put plainly: Antifungal activity against Candida glabrata isolate Cg7S. The method in brief:
as §1

Assay [4] concerns Nakaseomyces glabratus. Briefly: Antifungal activity against Candida glabrata isolate Cg8R with CgPDR1 W297S. The method in brief:
as §1

Assay [5] has as its system Nakaseomyces glabratus. Briefly: Antifungal activity against Candida glabrata isolate Cg17S. The method in brief:
as §1

The test system of assay [6] is Nakaseomyces glabratus. Briefly: Antifungal activity against Candida glabrata isolate Cg18R with CgPDR1 L344S mutant. The method in brief:
as §1

For assay [7], the system named is Nakaseomyces glabratus. Briefly: Antifungal activity against Candida glabrata isolate Cg11S. The method in brief: as §1
In assay [8] the test system is Nakaseomyces glabratus. Briefly: Antifungal activity against Candida glabrata isolate Cg12R with CgPDR1 G348A mutant. The procedure, abridged: as §1
For assay [9], the system named is Nakaseomyces glabratus. Put plainly: Antifungal activity against Candida glabrata isolate Cg3S. The method in brief: as §1
In assay [10] the test system is Nakaseomyces glabratus. Briefly: Antifungal activity against Candida glabrata isolate Cg4R with CgPDR1 S391L mutant. The procedure, abridged:
as §1

Assay [11] has as its system Nakaseomyces glabratus. Put plainly: Antifungal activity against Candida glabrata isolate Cg1S. The method in brief:
as §1

Assay [12] has as its system Nakaseomyces glabratus. Briefly: Antifungal activity against Candida glabrata isolate Cg2R with CgPDR1 F575L mutant. The method in brief:
as §1

Assay [13] concerns Nakaseomyces glabratus. Put plainly: Antifungal activity against Candida glabrata isolate Cg13S. The procedure, abridged:
as §1

Assay [14] has as its system Nakaseomyces glabratus. Briefly: Antifungal activity against Candida glabrata isolate Cg14R with CgPDR1 N764I mutant. The procedure, abridged: as §1
The test system of assay [15] is Nakaseomyces glabratus. Briefly: Antifungal activity against Candida glabrata isolate Cg15S. The procedure, abridged: as §1
Assay [16] relates to Nakaseomyces glabratus. Briefly: Antifungal activity against Candida glabrata isolate Cg16R with CgPDR1 R772I mutant. The method in brief:
as §1

In assay [17] the test system is Nakaseomyces glabratus. Briefly: Antifungal activity against Candida glabrata isolate Cg5S. The method in brief:
as §1

The test system of assay [18] is Nakaseomyces glabratus. Briefly: Antifungal activity against Candida glabrata isolate Cg6R with CgPDR1 G943S mutant. The method in brief:
as §1

Regarding `OC(Cn1cncn1)(Cn1cncn1)c1ccc(F)cc1F` [FLUCONAZOLE], the MIC80 in the assay with Nakaseomyces glabratus [1] was determined as 32 µg/mL (≈ 104 µM); against Nakaseomyces glabratus [2] it was 256 µg/mL (≈ 836 µM); with Nakaseomyces glabratus [3], 32 µg/mL (≈ 104 µM); against Nakaseomyces glabratus [4], 512 µg/mL (≈ 1670 µM); with Nakaseomyces glabratus [5], 32 µg/mL (≈ 104 µM); with Nakaseomyces glabratus [6], 256 µg/mL (≈ 836 µM). The MIC80 with Nakaseomyces glabratus [7] came to 32 µg/mL (≈ 104 µM); in the assay on Nakaseomyces glabratus [8] it was 256 µg/mL (≈ 836 µM); with Nakaseomyces glabratus [9], 32 µg/mL (≈ 104 µM); against Nakaseomyces glabratus [10], 256 µg/mL (≈ 836 µM); against Nakaseomyces glabratus [11], 16 µg/mL (≈ 52.2 µM); in the assay with Nakaseomyces glabratus [12], 128 µg/mL (≈ 418 µM). In addition, the MIC80 amounted to 64 µg/mL (≈ 209 µM) with Nakaseomyces glabratus [13]; 256 µg/mL (≈ 836 µM) against Nakaseomyces glabratus [14]; 16 µg/mL (≈ 52.2 µM) against Nakaseomyces glabratus [15]; 128 µg/mL (≈ 418 µM) against Nakaseomyces glabratus [16]; 32 µg/mL (≈ 104 µM) against Nakaseomyces glabratus [17]; 256 µg/mL (≈ 836 µM) against Nakaseomyces glabratus [18].
